# The list is not random: actives were taken first. Their share in the collection is about 1.8%.
# GSTO1 counter: blocks human GSTO1 in RBBP9 counter-screen; recombinant GSTO1, activity-based probe fluorescence polarization; inhibition, % at 5.96 µM; 300,000 compounds, 1.1% hits; AID 1974;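 active = inhibition above the campaign mean inhibition plus 3 SD, cut at about 35% in these data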;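 note: 0% = GSTO1-1 with DMSO and 100% = wells lacking GSTO1-1 enzyme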
# Target sequence (P78417 whole entry, looked up): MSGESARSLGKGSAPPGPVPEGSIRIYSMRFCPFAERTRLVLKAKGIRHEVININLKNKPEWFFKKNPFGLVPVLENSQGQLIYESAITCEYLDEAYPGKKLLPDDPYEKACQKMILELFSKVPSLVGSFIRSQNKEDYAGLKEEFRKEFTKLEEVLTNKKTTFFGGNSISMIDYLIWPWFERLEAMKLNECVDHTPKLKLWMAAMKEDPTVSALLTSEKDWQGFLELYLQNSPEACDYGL
# proCasp3 act: activates human procaspase-3; recombinant procaspase-3 D3A, Ac-DEVD-pNA absorbance 405 nm; 330,000 compounds, 0.11% hits; activation, % at 8.5 µM; P42574; AID 463141;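 active = activation above the mean of all tested compounds plus 3 SD, cut at about 21% in these data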;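 note: 0% = DMSO alone and 100% = DMSO wells spiked with extra 5 µM PC-3 D3A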
#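 Assay system: Procaspase-3 D3A mutant, all three cleavage aspartates alanine. Buffer or medium: Zinc-free HEPES saline buffer with Triton X-100. Times: 1 h compound preincubation, 2 h substrate hydrolysis at 25 °C. Measured by: 405 nm absorbance of p-nitroaniline, reads at 0 and 120 min. Read-out basis: percent activation relative to control range. Replicates: singlicate.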
# procasp7 counter: counter-screen for procaspase-3 activators: activators of human procaspase-7; P55210; recombinant procaspase-7, Ac-DEVD-pNA absorbance 405 nm; D23A/D198A/D206A triple mutant, cannot self-cleave; scale: DMSO 0, 5 µM enzyme 100; activation, % at 8.5 µM; 330,000 compounds, 0.093% hits;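 active = percent activation above the screen-wide mean plus 3 SD, cut at about 25% in these data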
# Target sequence (P55210 whole entry D23A/D198A/D206A): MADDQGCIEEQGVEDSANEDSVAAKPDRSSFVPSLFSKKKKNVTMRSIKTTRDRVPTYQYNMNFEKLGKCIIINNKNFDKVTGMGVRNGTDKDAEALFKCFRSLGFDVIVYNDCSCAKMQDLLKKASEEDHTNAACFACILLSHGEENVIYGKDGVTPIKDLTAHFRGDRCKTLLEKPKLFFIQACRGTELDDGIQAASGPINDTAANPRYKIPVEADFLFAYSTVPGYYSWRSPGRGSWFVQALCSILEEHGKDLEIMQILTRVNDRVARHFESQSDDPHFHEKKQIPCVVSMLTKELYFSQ
#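 Test system: Procaspase-7 triple mutant (PC-7 D3A). Also added: Ac-DEVD-pNA substrate, 400 µM as added. Schedule: 1 h enzyme–compound preincubation and 2 h substrate reaction, both 25 °C. Signal: p-Nitroaniline absorbance at 405 nm, read at 0 and 120 min. Control set: low DMSO alone, high DMSO plus 5 µM PC-7.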
# EBNA-1 inhibitor: blocks EBNA-1 binding to DNA | 300,000 compounds, 0.34% hits | EBNA-1 DNA binding, fluorescence polarization | AID 1950 | inhibition, % at 14.8 µM; in the data active = inhibition above about 28%
# ZTA counter: counter-screen for EBNA-1 inhibitors: inhibitors of Epstein-Barr virus ZTA; P03206; ZTA-DNA binding, fluorescence polarization; inhibition, % at 11 µM; 320,000 compounds, 0.15% hits; in the data active = inhibition above about 33%
# Apaf-1 inh: inhibitors of human Apaf-1 apoptosome | 330,000 compounds, 0.71% hits | reconstituted apoptosome caspase-3 activity, DEVD-Rh110 fluorescence | O14727 | AID 489030 | inhibition, % at 20 µM; active = inhibition of at least 40% at 20 µM;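 note: plate controls were DMSO wells for no effect and DEVD-CHO caspase inhibitor wells for full effect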
#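 System: reconstituted apoptosome with Apaf-1, cytochrome c, caspase-9, procaspase-3, dATP; Signal: Rh110 fluorescence intensity; Schedule: 30 min compound preincubation, 50 min activation, room temperature; Reagent: cytochrome c trigger plus (Z-DEVD)2-Rh110 caspase-3 substrate.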
# GSTO1 inh conf: confirmation of human GSTO1 inhibitors | shares compounds with GSTO1 counter | recombinant GSTO1, probe fluorescence polarization | inhibition, % at 5.96 µM | 2,400 compounds, 54% hits;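 active = inhibition above the primary screen's cutoff, its mean inhibition plus 3 SD, cut at about 35% in these data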;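 note: loss of polarization as inhibitors block binding of rhodamine sulfonate ester activity probe; 0% = GSTO1 with DMSO and 100% = wells lacking GSTO1 enzyme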
# ZTA inh confirm: EBV ZTA DNA binding inhibition, confirmation; shares compounds with ZTA counter; Zta-ZRE DNA binding, fluorescence polarization; inhibition, % at 11.1 µM; 320 compounds, 30% hits; AID 2361;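 active = mean inhibition across triplicate runs above the hit threshold derived for the original primary screen, cut at about 33% in these data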;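 note: 0% = Zta with DMSO and 100% = wells lacking Zta protein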
# EBNA1 counter: blocks EBNA-1 DNA binding in ZTA counter-screen; AID 2362; fluorescence polarization; 320 tested, under 10 active; inhibition, % at 14.8 µM; shares compounds with ZTA counter
# Apaf-1 inh conf: Apaf-1 inhibition, single-dose confirmed; shares compounds with Apaf-1 inh; reconstituted apoptosome, caspase-3 DEVD-Rh110 fluorescence; inhibition, % at 20 µM; 1,800 compounds, 25% hits; AID 504614;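 active = mean inhibition of at least 40% at 20 µM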;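 note: plate controls were DMSO wells for no effect and DEVD-CHO caspase inhibitor control wells for full effect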
# Rh110 interf inh: counter-screen for Apaf-1 inhibitors: fluorescence interference. shares compounds with Apaf-1 inh. Rh110 fluorescence interference, quenched caspase reaction. activation (fluorescence interference), % at 20 µM. 1,800 tested, under 10 active. AID 504615;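 active = signal rise of 40% or more at 20 µM, treated as a fluorescence artifact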
# Apaf1 inh interf: shows fluorescence interference in the Apaf-1 inhibitor assay format; shares compounds with Apaf-1 inh; fluorescence interference counterscreen, Apaf-1 assay format; IC50, µM; 460 tested, under 10 active; AID 588538
# An asterisk follows results filed as active; x = no result shown. Unless noted, the rule behind the calls is not given here.
SMILES,GSTO1 counter,proCasp3 act,procasp7 counter,EBNA-1 inhibitor,ZTA counter,Apaf-1 inh,GSTO1 inh conf,Apaf-1 inh conf,Rh110 interf inh,Apaf1 inh interf,others
c1coc(-c2nnc(-c3ccco3)nn2)c1,67.8*,-4.4,-16.8,5.4,36.6*,84.3*,37.8*,58.4*,5.5,>100,ZTA inh confirm=33.3*;EBNA1 counter=-7.8
CC1=NN(c2ccc(Br)cc2)C(=O)/C1=C/c1cccs1,45.4*,-2.5,-5.9,7.7,-3.3,96.0*,16.7,18.6,0.3,x,
O=C1C(=Cc2ccco2)C(=O)c2ccccc21,37.9*,3.4,-1.1,4.4,-5.6,44.4*,26.6,10.4,2.1,x,
O=C(CCNC(=O)c1ccccc1Cl)Nc1cccc(S(=O)(=O)N2CCOCC2)c1,x,-3.2,-3.7,x,-0.3,4.2,x,x,x,x,
O=[N+]([O-])c1ccc(-c2ccc(/C=N/O)o2)cc1,5.5,-5.0,-11.5,-6.6,-8.0,0.5,x,x,x,x,
CC(C)CC(=O)c1c(O)c(C=O)c(O)c2c1O[C@@]1(C)[C@@H](C2)C[C@H]2C[C@@H]1C2(C)C,x,2.0,-0.3,x,x,5.4,x,x,x,x,
COc1ccccc1Nc1cc2cc(Br)ccc2c(=O)[nH]1,42.0*,-0.2,-15.0,-1.2,11.9,96.8*,12.1,98.1*,15.9,>100,
COC(=O)c1cc(C)nc2c1C(=O)C(=O)C=C2N1CCOCC1,99.5*,-5.8,-4.0,-0.9,57.1*,98.5*,95.3*,100.2*,4.4,>100,
Cc1[nH]n(-c2ccccc2)c(=O)c1C(C[N+](=O)[O-])c1ccc(Br)cc1 (configuration not stated),44.6*,5.0,4.5,5.9,-1.4,87.3*,13.3,96.4*,16.2,>100,
CC(C)(C)NC(=O)CSc1ccc(S(=O)(=O)N2CCOCC2)cn1,x,6.0,-3.1,x,0.9,-9.0,x,x,x,x,
O=C(CSc1ccccc1)Nc1ccc(N2CCOCC2)c(F)c1,7.1,2.6,-6.0,-1.8,-3.2,6.5,x,x,x,x,
O=C(Nc1cc(S(=O)(=O)N2CCOCC2)ccc1N1CCOCC1)c1ccc(S(=O)(=O)N2CCCCC2)cc1,8.5,-0.7,-0.5,-11.4,-4.5,4.7,x,x,x,x,
COc1ccccc1/C=C1/C(=O)N(c2ccccc2)N=C1C,45.8*,9.8,-3.7,-8.1,-20.4,92.5*,12.6,21.2,7.0,x,
O=C1CC(N2CCOCC2)=NN1c1ccc([N+](=O)[O-])cc1,48.2*,11.7,9.5,-0.4,-1.1,94.4*,10.6,14.9,5.7,x,
Nc1ccc2c(c1)C(=O)C(=O)c1ccccc1-2,94.2*,-17.8,-15.2,-7.9,58.0*,97.5*,94.2*,99.2*,2.2,>100,ZTA inh confirm=64.7*;EBNA1 counter=-10.9
COc1ccccc1COC(=O)C(NC(=O)c1ccc(C)cc1)C(C)C (configuration not stated),x,x,x,x,x,18.0,x,x,x,x,
CC(=O)N(C1=C(N2CCOCC2)C(=O)c2ccccc2C1=O)c1ccc(C(=O)O)cc1,61.1*,-8.5,-7.8,-3.6,-6.2,58.6*,55.2*,54.7*,7.5,>100,
COc1cc(NC(=O)CCS(=O)(=O)c2ccc3c(c2)oc(=O)n3C)cc(OC)c1OC,-6.2,3.9,1.7,-8.2,-2.0,-9.5,x,x,x,x,
CC(=O)Nc1ccc(N/C=C/C(=O)c2ccco2)cc1,2.1,10.9,-1.0,-1.3,0.0,5.1,x,x,x,x,
CN(C)CCOc1ccc(C(C)(C)c2ccccc2)cc1,-2.1,2.0,-7.7,-0.3,6.5,-10.9,x,x,x,x,
